Experimental data taken from ChEMBL document CHEMBL3352597, “Heck products of parthenolide and melampomagnolide-B as anticancer modulators that modify cell cycle progression” (Eur J Med Chem, 2014).
≈ marks a conversion by molar mass, not a printed value. Calls of active or inactive are those of the source. The calls are words filed in the database; no cut-off is given here.

Assays:
[1] = Solubility in serum (unknown origin); type: ADME
A549 = test: Anticancer activity against human A549 cells; type: functional
In short: (§1)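 NCI 60 human cancer cell line panel, multiple-dose testing at five concentrations (10^-4, 10^-5, 10^-6, 10^-7 and 10^-8 M). Dose-response curves plot cytotoxic effect against log10 of drug concentration for each cell line. GI50 is the molar concentration giving 50% growth inhibition; LC50 is the concentration killing 50% of cells.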

[2] = Anticancer activity against human NCI-ADR-RES cells; type: functional; in short: as §1
A498 = test: Anticancer activity against human A498 cells; type: functional; in short: as §1
[3] = Anticancer activity against human UACC257 cells; type: functional
In short: (§2)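 NCI 60 human tumour cell line screen. A single-concentration pre-screen was run at 10^-5 M. Compounds selected from it were then tested at five concentrations, 10^-4 to 10^-8 M. Dose-response curves plotted cytotoxic effect against log10 of the drug concentration for each cell line. GI50 is the molar concentration giving 50% growth inhibition, and LC50 the concentration killing 50% of cells.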

MDA-MB-231 = test: Anticancer activity against human MDA-MB-231 cells; type: functional; in short: as §1
[4] = Anticancer activity against human HCT15 cells; type: functional; in short: as §1
[5] = Anticancer activity against human OVCAR5 cells; type: functional; in short: as §1
SN12C = test: Anticancer activity against human SN12C cells; type: functional; in short: as §1
M14 = test: Anticancer activity against human M14 cells; type: functional; in short: as §1
SNB-19 = test: Anticancer activity against human SNB19 cells; type: functional; in short: as §1
SK-MEL-2 = test: Anticancer activity against human SK-MEL-2 cells; type: functional; in short: as §1
NCI-H322M = test: Anticancer activity against human NCI-H322M cells after 48 hrs; type: functional; in short: as §1
NCI-H23 = test: Anticancer activity against human NCI-H23 cells; type: functional; in short: as §1
HCC 2998 = test: Anticancer activity against human HCC2998 cells; type: functional; in short: as §1
[6] = Anticancer activity against human OVCAR3 cells; type: functional; in short: as §1
Malme-3M = test: Anticancer activity against human MALME-3M cells; type: functional; in short: as §1
HT-29 = test: Anticancer activity against human HT-29 cells; type: functional; in short: as §1
[7] = Anticancer activity against human BT549 cells; type: functional; in short: as §1
SK-MEL-28 = test: Anticancer activity against human SK-MEL-28 cells; type: functional; in short: as §1
SK-MEL-5 = test: Anticancer activity against human SK-MEL-5 cells; type: functional; in short: as §1
MDA-MB-468 = test: Anticancer activity against human MDA-MB-468 cells; type: functional; in short: as §1
[8] = Anticancer activity against human HCT116 cells; type: functional; in short: as §1
NCI-H460 = test: Anticancer activity against human NCI-H460 cells; type: functional; in short: as §1
[9] = Anticancer activity against human OVCAR8 cells; type: functional; in short: as §1
SF-268 = test: Anticancer activity against human SF268 cells; type: functional; in short: as §1
786-0 = test: Anticancer activity against human 786-0 cells; type: functional; in short: as §1
SR = test: Anticancer activity against human SR cells; type: functional; in short: as §2
HOP-62 = test: Anticancer activity against human HOP62 cells; type: functional; in short: as §1
UACC-62 = test: Anticancer activity against human UACC62 cells; type: functional; in short: as §2
ACHN = test: Anticancer activity against human ACHN cells; type: functional; in short: as §1
K562 = test: Anticancer activity against human K562 cells; type: functional; in short: as §1
HL-60(TB) = test: Anticancer activity against human HL-60(TB) cells; type: functional; in short: as §1
RXF 393 = test: Anticancer activity against human RXF393 cells; type: functional; in short: as §1
IGROV-1 = test: Anticancer activity against human IGROV1 cells; type: functional; in short: as §1
[10] = Anticancer activity against human Hs 578T cells; type: functional; in short: as §1
SW-620 = test: Anticancer activity against human SW620 cells; type: functional; in short: as §2
CAKI-1 = test: Anticancer activity against human CAKI-1 cells; type: functional; in short: as §1
MCF7 = test: Anticancer activity against human MCF7 cells; type: functional; in short: as §1
SNB-75 = test: Anticancer activity against human SNB75 cells; type: functional; in short: as §2
NCI-H522 = test: Anticancer activity against human NCI-H522 cells; type: functional; in short: as §1
[11] = Anticancer activity against human COLO205 cells; type: functional; in short: as §1
[12] = Anticancer activity against human MOLT4 cells; type: functional; in short: as §1
[13] = Anticancer activity against human SF539 cells; type: functional; in short: as §1
CCRF-CEM = test: Anticancer activity against human CCRF-CEM cells; type: functional; in short: as §1
DU-145 = test: Anticancer activity against human DU145 cells after 48 hrs; type: functional; conditions: DU-145, 48 h; in short: as §1
TK-10 = test: Anticancer activity against human TK10 cells; type: functional; in short: as §2
[14] = Anticancer activity against human UO31 cells; type: functional; in short: as §2
[15] = Anticancer activity against human RPMI8226 cells; type: functional; in short: as §1
[16] = Anticancer activity against human SKOV3 cells; type: functional; in short: as §1
[17] = Anticancer activity against human SF295 cells; type: functional; in short: as §1
NCI-H226 = test: Anticancer activity against human NCI-H226 cells; type: functional; in short: as §1
[18] = Anticancer activity against human OVCAR4 cells; type: functional; in short: as §1
[19] = Anticancer activity against human PC3 cells; type: functional; in short: as §1
[20] = Anticancer activity against human LOXIMVI cells; type: functional; conditions: LOX IMVI; in short: as §1
T47D = test: Anticancer activity against human T47D cells; type: functional; in short: as §2
KM12 = test: Anticancer activity against human KM12 cells; type: functional; in short: as §1
U-251 = test: Anticancer activity against human U251 cells; type: functional; in short: as §2
MDA-MB-435 = test: Anticancer activity against human MDA-MB-435 cells; type: functional; in short: as §1
[21] = read-out: LC50 (the source's name)

C=C1C(=O)O[C@@H]2C3O[C@]3(C)CC/C=C(\C)CC[C@@H]12 (some centres not stated)
solubility [1]: 169 µM (≈ 42 µg/mL)

C/C1=C\CC[C@@]2(C)O[C@@H]2[C@H]2OC(=O)C(Cn3ccnc3I)[C@@H]2CC1 (some centres not stated)
GI50 (A549): 19.8 µM
CC50 (A549; [21]): > 100 µM
GI50 [2]: 31.2 µM
CC50 [2, 21]: > 100 µM
GI50 (A498): 45.2 µM
CC50 (A498; [21]): > 100 µM
GI50 ([3]; UACC-257): 12 µM
CC50 ([3]; UACC-257, read-out: LC50 (the source's name)): 53.9 µM
GI50 (MDA-MB-231): 16.4 µM
LC50 (concentration killing 50% of cells) (MDA-MB-231): 59.6 µM
GI50 ([4]; HCT-15): 10.7 µM
CC50 ([4]; HCT-15, read-out: LC50 (the source's name)): 55.6 µM
GI50 ([5]; OVCAR-5): 13.7 µM
CC50 ([5]; OVCAR-5, read-out: LC50 (the source's name)): 52.5 µM
GI50 (SN12C): 17.7 µM
CC50 (SN12C; [21]): 84.1 µM
GI50 (M14): 16.5 µM
CC50 (M14; [21]): 65.6 µM
GI50 (SNB-19): > 100 µM
CC50 (SNB-19; [21]): > 100 µM
GI50 (SK-MEL-2): 18.6 µM
CC50 (SK-MEL-2; [21]): 66.1 µM
GI50 (NCI-H322M): 61.3 µM
CC50 (NCI-H322M; [21]): > 100 µM
GI50 (NCI-H23): 23.7 µM
CC50 (NCI-H23; [21]): > 100 µM
GI50 (HCC 2998): inactive
LC50 (HCC 2998): inactive
GI50 ([6]; OVCAR-3): 6.85 µM
CC50 ([6]; OVCAR-3, read-out: LC50 (the source's name)): 50.8 µM
GI50 (Malme-3M): 10.9 µM
CC50 (Malme-3M; [21]): 62.7 µM
GI50 (HT-29): 17.6 µM
CC50 (HT-29; [21]): 61.5 µM
GI50 ([7]; BT-549): 15.9 µM
CC50 ([7]; BT-549, read-out: LC50 (the source's name)): 55.3 µM
GI50 (SK-MEL-28): 16.1 µM
CC50 (SK-MEL-28; [21]): 73 µM
GI50 (SK-MEL-5): 18.5 µM
LC50 (SK-MEL-5): 95.6 µM
GI50 (MDA-MB-468): 11.1 µM
LC50 (concentration killing 50% of cells) (MDA-MB-468): 60.4 µM
GI50 ([8]; HCT-116): 11.8 µM
CC50 ([8]; HCT-116, read-out: LC50 (the source's name)): 49 µM
GI50 (NCI-H460): 30.1 µM
CC50 (NCI-H460; [21]): > 100 µM
GI50 ([9]; OVCAR-8): 16.6 µM
CC50 ([9]; OVCAR-8, read-out: LC50 (the source's name)): 59.9 µM
GI50 (SF-268): 23 µM
CC50 (SF-268; [21]): > 100 µM
GI50 (786-0): 14.3 µM
CC50 (786-0; [21]): 53 µM
GI50 (SR): 13.6 µM
CC50 (SR; [21]): > 100 µM
GI50 (HOP-62): 47.4 µM
CC50 (HOP-62; [21]): > 100 µM
GI50 (UACC-62): inactive
LC50 (UACC-62): inactive
GI50 (ACHN): 10.5 µM
CC50 (ACHN; [21]): 47.4 µM
GI50 (K562): 7.36 µM
CC50 (K562; [21]): 90 µM
GI50 (HL-60(TB)): 6.9 µM
CC50 (HL-60(TB); [21]): 77.5 µM
GI50 (RXF 393): inactive
LC50 (RXF 393): inactive
GI50 (IGROV-1): 20 µM
CC50 (IGROV-1; [21]): 75.6 µM
GI50 [10]: 21.3 µM
CC50 [10, 21]: > 100 µM
GI50 (SW-620): 11.4 µM
CC50 (SW-620; [21]): 62.8 µM
GI50 (CAKI-1): 6.61 µM
CC50 (CAKI-1; [21]): 49.5 µM
GI50 (MCF7): 9.79 µM
CC50 (MCF7; [21]): > 100 µM
GI50 (SNB-75): 19.3 µM
CC50 (SNB-75; [21]): > 100 µM
GI50 (NCI-H522): 1.71 µM
CC50 (NCI-H522; [21]): 6.34 µM
GI50 ([11]; COLO 205): 14.5 µM
CC50 ([11]; COLO 205, read-out: LC50 (the source's name)): 58.8 µM
GI50 ([12]; MOLT-4): 19.6 µM
CC50 ([12]; MOLT-4, read-out: LC50 (the source's name)): 97.9 µM
GI50 ([13]; SF-539): 16.7 µM
CC50 ([13]; SF-539, read-out: LC50 (the source's name)): 60.8 µM
GI50 (CCRF-CEM): 6.13 µM
CC50 (CCRF-CEM; [21]): 79.6 µM
GI50 (DU-145): 18.8 µM
CC50 (DU-145; [21]): 68.3 µM
GI50 (TK-10): inactive
LC50 (TK-10): inactive
GI50 ([14]; UO-31): 10.8 µM
CC50 ([14]; UO-31, read-out: LC50 (the source's name)): 50 µM
GI50 ([15]; RPMI-8226): 17 µM
CC50 ([15]; RPMI-8226, read-out: LC50 (the source's name)): > 100 µM
GI50 ([16]; SK-OV-3): 47.3 µM
CC50 ([16]; SK-OV-3, read-out: LC50 (the source's name)): > 100 µM
GI50 ([17]; SF-295): 32.1 µM
CC50 ([17]; SF-295, read-out: LC50 (the source's name)): > 100 µM
GI50 (NCI-H226): 15.4 µM
CC50 (NCI-H226; [21]): 62.3 µM
GI50 ([18]; OVCAR-4): 13.2 µM
CC50 ([18]; OVCAR-4, read-out: LC50 (the source's name)): 60 µM
GI50 ([19]; PC-3): 23.1 µM
CC50 ([19]; PC-3, read-out: LC50 (the source's name)): 100 µM
GI50 [20]: 14.9 µM
CC50 [20, 21]: 60.9 µM
GI50 (T47D): 9.88 µM
CC50 (T47D; [21]): 54.3 µM
GI50 (KM12): 43.2 µM
CC50 (KM12; [21]): > 100 µM
GI50 (U-251): 36.7 µM
CC50 (U-251; [21]): > 100 µM
GI50 (MDA-MB-435): 13.8 µM
CC50 (MDA-MB-435; [21]): 59.5 µM
